From publication PMC4398655 (Bioorganic & medicinal chemistry, 2015)
“Also recorded” adds a separate entry of the source. Read-outs that look alike come from different tables or passages of the source.

How the values were obtained:
[1] = tested on: HEK293/pcDNA3.1 human primary embryonic kidney cells; experiment: MTT cell cytotoxicity assay, HEK293/pcDNA3.1; format: cell-based; conditions: HEK293, 72 h, read-out: IC50 ± SD, HEK 293/pcDNA.3.1
Outline: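 Empty-vector-transfected HEK293 cells, grown adherent in DMEM + 10% FBS at 37°C, 5% CO2, were trypsinised and seeded at 5×10³ cells/well. Test compound was added at 0.1–100 μM for 72 h. MTT solution (4 mg/ml) was then added for 4 h, and formazan was dissolved in DMSO and read at 570 nm. IC50 was derived from survival curves by the Bliss method; mean±SD from ≥3 experiments, each in triplicate.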

[2] = tested on: ABCB1 (P-glycoprotein, MDR1); experiment: MTT cell cytotoxicity assay, ABCB1 overexpressing cells; format: cell-based; conditions: human, HEK293/ABCB1 cells (P-glycoprotein overexpressing)
[3] = tested on: six human cancer cell lines (HCT-116, S1, DU-145, PC-3, MDA-MB-231, MCF-7); experiment: MTT cell cytotoxicity assay, panel of cancer cell lines; format: cell-based; conditions: for IC50: Homo sapiens
Outline: (§1)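 Cell lines grown as adherent monolayers in DMEM with 10% FBS at 37°C, 5% CO2. Trypsinised cells seeded at 5×10^3 cells/well and exposed to test compound at 0.1 to 100 μM for 72 h. MTT (4 mg/ml) added for 4 h, formazan dissolved in DMSO, and absorbance read at 570 nm. IC50 derived from survival curves by the Bliss method. Mean±SD from at least three experiments, each in triplicate.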

[4] = tested on: HCT-116 colon cancer cells; experiment: Morphological analysis by microscopy, HCT-116; format: cell-based, human; conditions: 68 h
Outline: (§2)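 Cells from the MTT setup, with and without test compound, were photographed at 68 h on an inverted microscope for each triplicate treatment. Images for the different concentrations were compared double-blind for cell size, shape and number.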

[5] = tested on: PC-3 prostate cancer cells; experiment: Morphological analysis by microscopy, PC-3; format: cell-based, human; conditions: 68 h
Outline: as §2

[6] = tested on: PC-3 prostate cancer cells; conditions: 10 μM for 72 h, relative percent cell viability only; cited from earlier work
[7] = tested on: HCT-116 colon cancer cells; conditions: 10 μM for 72 h, relative percent cell viability only; cited from earlier work
[8] = tested on: MCF-7 breast cancer cells; conditions: 10 μM for 72 h, relative percent cell viability only; cited from earlier work
[9] = tested on: PC-3 prostate cancer cells; experiment: MTT cell cytotoxicity assay, PC-3; format: cell-based; conditions: Homo sapiens, 72 h, read-out: IC50 ± SD, PC3
Outline: as §1

[10] = read-out: mean IC50 values in all the cancer cell lines tested

COc1ccc(CCC(=O)CC(C)=O)cc1 [VA-18, 6-(4-methoxyphenyl)hexane-2,4-dione]
IC50 [1]: 50.2 ± 8.9 µM | IC50 at 72 h [2]: 51.2 ± 10.3 µM

COc1ccc(/C=C/c2cc(C)n[nH]2)cc1 [VA-15, (E)-5-(4-methoxystyryl)-3-methyl-1H-Pyrazole]
IC50 [3, 10]: 3.3 to 10.7 µM

COc1cc(/C=C/C(=O)CC(C)=O)ccc1O [VA-2, hispolon methyl ether]
IC50 ([3]; read-out: observed mean IC50 values in colon and prostate cancer cell lines): 1.4 to 6.3 µM | morphological analysis (cell number, cell size) ([4]; 1 μM): marked reduction of cell number; also recorded: significant reduction of cell number | morphological analysis (cell number, cell size) ([5]; 1 μM): marked reduction of cell number; also recorded: significant reduction of cell number | activity against PC-3 (previous study) [6]: active | activity against HCT-116 (previous study) [7]: active | activity against MCF-7 (previous study) [8]: active

CC(=O)CC(=O)/C=C/c1ccc(O)cc1 [VA-3, dehydroxy hispolon]
activity against PC-3 (previous study) [6]: active | activity against HCT-116 (previous study) [7]: active | activity against MCF-7 (previous study) [8]: active

COc1cc(CCC(=O)CC(C)=O)ccc1O [VA-16]
IC50 [9]: > 100 µM | activity (inhibition of cell survival) in the tested concentration range ([3]; MTT, concentrations up to 100 μM): no significant activity | morphological characteristics ([4]; concentrations up to 100 μM): no significant change | morphological characteristics ([5]; concentrations up to 100 μM): no significant change

Cc1cc(/C=C/c2ccc(O)c(O)c2)on1 [VA-7]
IC50 [3, 10]: 3.3 to 10.7 µM

CC(=O)/C=C(O)/C=C/c1ccc(O)c(O)c1 [VA-1, Hispolon]
activity against PC-3 (previous study) [6]: active | activity against HCT-116 (previous study) [7]: active | activity against MCF-7 (previous study) [8]: active
